Reference: ChEMBL document CHEMBL1148356, “Synthesis and biological evaluation of 3-heterocyclyl-7,8,9,10-tetrahydro-(7,10-ethano)-1,2,4-triazolo[3,4-a]phthalazines and analogues as subtype-selective inverse agonists for the GABA(A)alpha5 benzodiazepine binding site” (J Med Chem, 2004)

Key:
[1] = target: GABA-A receptor; alpha-1/beta-3/gamma-2 (Homo sapiens) (UniProt P14867+P18507+P28472); experiment: Percent maximum change in electrophysiological response in Xenopus oocytes expressing alpha-1-beta-3-gamma-2 GABA-A receptor; assay type: functional, cell-based; settings: Oocyte
Method in brief: (§1)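 Two-electrode voltage clamp on Xenopus oocytes injected with human GABA-A subunit cDNAs, 24-72 h expression, perfused with modified Barth's medium at pH 7.5, clamped between -40 and -70 mV. The GABA EC20 was titrated against a 3 mM GABA maximum. […] Result is % change of control current, mean ± SE of ≥4 oocytes.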

[2] = target: T1, GABA-A receptor; alpha-5/beta-3/gamma-2 (Homo sapiens, UniProt P18507+P28472+P31644); experiment: Effective concentration against human Alpha-5-beta-3-gamma-2 GABA-A receptor was determined; assay type: functional
T1 sequence (P18507 whole entry): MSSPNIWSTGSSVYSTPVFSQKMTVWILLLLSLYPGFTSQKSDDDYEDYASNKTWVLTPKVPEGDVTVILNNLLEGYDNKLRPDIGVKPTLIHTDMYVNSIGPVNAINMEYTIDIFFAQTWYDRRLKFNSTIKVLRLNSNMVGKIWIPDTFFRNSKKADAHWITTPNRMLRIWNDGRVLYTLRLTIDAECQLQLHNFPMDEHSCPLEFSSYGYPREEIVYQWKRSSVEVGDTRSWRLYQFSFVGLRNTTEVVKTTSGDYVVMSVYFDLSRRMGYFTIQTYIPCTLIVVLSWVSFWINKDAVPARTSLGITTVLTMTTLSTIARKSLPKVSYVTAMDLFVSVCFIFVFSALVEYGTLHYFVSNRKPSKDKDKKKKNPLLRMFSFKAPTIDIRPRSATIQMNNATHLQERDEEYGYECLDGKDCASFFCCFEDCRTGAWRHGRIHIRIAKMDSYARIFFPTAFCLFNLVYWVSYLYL
T1 sequence (P28472 whole entry): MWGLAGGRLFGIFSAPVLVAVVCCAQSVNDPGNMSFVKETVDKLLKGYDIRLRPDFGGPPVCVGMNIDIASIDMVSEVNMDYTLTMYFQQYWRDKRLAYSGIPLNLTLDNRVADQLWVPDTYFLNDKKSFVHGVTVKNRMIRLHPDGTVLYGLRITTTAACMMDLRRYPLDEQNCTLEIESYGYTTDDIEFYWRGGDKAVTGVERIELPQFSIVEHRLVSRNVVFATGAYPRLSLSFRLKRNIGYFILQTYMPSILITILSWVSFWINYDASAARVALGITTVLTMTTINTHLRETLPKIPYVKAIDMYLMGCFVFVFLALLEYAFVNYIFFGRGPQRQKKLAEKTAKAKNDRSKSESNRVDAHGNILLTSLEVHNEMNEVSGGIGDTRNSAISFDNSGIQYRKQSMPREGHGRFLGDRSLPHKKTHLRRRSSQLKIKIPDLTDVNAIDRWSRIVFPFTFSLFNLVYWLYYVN
T1 sequence (P31644 whole entry): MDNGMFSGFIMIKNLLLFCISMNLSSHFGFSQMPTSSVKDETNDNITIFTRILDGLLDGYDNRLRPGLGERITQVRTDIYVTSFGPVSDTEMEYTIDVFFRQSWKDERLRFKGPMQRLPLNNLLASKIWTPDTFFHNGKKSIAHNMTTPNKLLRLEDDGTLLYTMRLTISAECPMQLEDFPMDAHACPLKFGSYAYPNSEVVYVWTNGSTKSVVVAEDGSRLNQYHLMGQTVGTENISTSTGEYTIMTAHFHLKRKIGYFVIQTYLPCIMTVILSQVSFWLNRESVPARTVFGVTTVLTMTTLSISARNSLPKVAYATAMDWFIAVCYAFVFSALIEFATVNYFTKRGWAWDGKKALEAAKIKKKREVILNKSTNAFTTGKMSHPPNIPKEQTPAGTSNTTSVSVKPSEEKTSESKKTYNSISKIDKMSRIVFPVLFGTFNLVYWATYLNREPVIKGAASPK
Method in brief: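 Whole-cell patch clamp was run on Ltk- cells stably expressing human α5β3γ2s. Bath solution was NaCl/NaHCO3/glucose buffer, pH 7.2. Pipettes held 130 mM CsCl, 10 mM EGTA, 3 mM Mg-ATP, pH 7.3. Drug was applied by double-barreled pipette with an EC20 GABA concentration, and concentration–response data were fitted to a Hill equation for EC50. Values are mean ± SEM of at least five fitted curves, with at least five cells per point.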

[3] = target: GABA-A receptor; alpha-3/beta-3/gamma-2 (Homo sapiens) (UniProt P18507+P28472+P34903); experiment: Percent maximum change in electrophysiological response in Xenopus oocytes expressing alpha-3-beta-3-gamma-2 GABA-A receptor; assay type: functional, cell-based; settings: Oocyte; method in brief: as §1
[4] = target: T2, GABA-A receptor; alpha-3/beta-3/gamma-2 (Homo sapiens, UniProt P18507+P28472+P34903); experiment: Binding affinity towards human gamma-aminobutyric-acid A receptor alpha-3-beta-3-gamma-2 using [3H]Ro-151788 expressed in L(tk-) cells; assay type: cell-based
T2 sequence (P18507 whole entry): T1 sequence (P18507 whole entry)
T2 sequence (P28472 whole entry): T1 sequence (P28472 whole entry)
T2 sequence (P34903 whole entry): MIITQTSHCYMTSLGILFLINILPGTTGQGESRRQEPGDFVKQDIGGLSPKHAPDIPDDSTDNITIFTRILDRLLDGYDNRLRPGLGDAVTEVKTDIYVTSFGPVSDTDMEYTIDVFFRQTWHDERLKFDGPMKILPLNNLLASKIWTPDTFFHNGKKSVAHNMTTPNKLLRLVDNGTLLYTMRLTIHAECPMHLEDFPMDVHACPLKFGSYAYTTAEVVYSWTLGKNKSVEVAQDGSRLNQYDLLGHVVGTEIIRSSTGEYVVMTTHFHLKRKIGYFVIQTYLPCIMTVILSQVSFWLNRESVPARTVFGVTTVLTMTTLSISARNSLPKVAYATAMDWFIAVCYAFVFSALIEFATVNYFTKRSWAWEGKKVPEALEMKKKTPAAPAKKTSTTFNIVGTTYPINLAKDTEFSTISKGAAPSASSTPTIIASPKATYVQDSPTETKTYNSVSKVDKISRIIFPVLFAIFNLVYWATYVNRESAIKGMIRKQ

[5] = target: GABA-A receptor; alpha-2/beta-3/gamma-2 (Homo sapiens) (UniProt P18507+P28472+P47869); experiment: Percent change in electrophysiological response in Xenopus oocytes expressing Alpha2-beta3-gamma2 GABA-A receptor; assay type: functional, cell-based; settings: Oocyte; method in brief: as §1

Efficacy [1]: -14%
EC50 [2]: 2.5 nM
Efficacy [3]: -17%
Ki [4]: 1.4 nM
Efficacy [5]: 15%
Compound: Cc1cc(-c2nnc3c4ccccc4c(OCc4ccccn4)nn23)no1
